# Assay results as given in ChEMBL document CHEMBL1124898, “Novel agents effective against solid tumors: the diarylsulfonylureas. Synthesis, activities, and analysis of quantitative structure-activity relationships” (J Med Chem, 1990).
# Tests used:
# CCRF-CEM = assay: Concentration required to inhibit growth of CCRF-CEM cells in culture for 72 hr to 50% of control growth; assay type: functional, cell-based; conditions: Homo sapiens
# [1] = Antitumor activity in vivo against the 6C3HED lymphosarcoma dosed for 10 days at 300 mg/kg (ip dosing daily for 8 days); assay type: functional; conditions: Mus musculus, route intraperitoneal
# Outline: (§1)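 Tumor fragments (about 1–2 mm) implanted sc via trochar into a subaxillary site of syngeneic mice (C3H, C57BL/6, Balb/C or DBA/2) or Holtz rats. Groups were 7–10 randomized animals. Compound was suspended in 2.5% Emulphor in 0.9% saline and given orally by gavage or ip, usually from the day after implantation. Tumor volume versus untreated controls was measured one day after the final dose and reported as % inhibition. Scoring bands: +++ 95–100%, ++ 80–94%.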
# [2] = Antitumor activity in vivo against the 6C3HED lymphosarcoma, dosed for 8 days at 300 mg/kg; conditions: Mus musculus, 192 h
# [3] = Tested on X-5563 multiple myeloma and percent inhibition was determined at 150 mg/kg dosage administered for 10 days intraperitoneally.; assay type: functional; conditions: Mus musculus, X5563, po, 240 h; in the assay text read “orally” for “intraperitoneally”; outline: as §1
# B16 [4] = assay: Antitumor activity in vivo expressed as percent of inhibition in B-16-melanoma (solid) cell line; assay type: functional, Mus musculus; outline: as §1
# [5] = Tested on 6 C3 HED lymphosarcoma and number of drug related deaths/total animals in treatment group was determined at 200 mg/kg dosage administered for 10 days intraperitoneally; 1/10; assay type: ADME, organism-based; parameters: dose 200 mg/kg, route intraperitoneal; conditions: mouse, in vivo, ip, 240 h
# [6] = Tested on 6C3HED lymphosarcoma and percent inhibition was determined at 200 mg/kg dosage administered for 10 days intraperitoneally; assay type: functional; conditions: Mus musculus, ip, 240 h, route intraperitoneal; outline: as §1
# CA-755 = assay: Antitumor activity in vivo expressed as percent of inhibition in CA-755-mammary adenocarcinoma tumor cell line; assay type: functional, Mus musculus; outline: as §1
# YOSHIDA = assay: Antitumor activity in vivo expressed as percent of inhibition in Yoshida-sarcoma (rat) cell line; assay type: functional; outline: as §1
# X5563 = assay: Antitumor activity in vivo expressed as percent of inhibition in X5563-plasma cell myeloma cell line; assay type: functional, Mus musculus; outline: as §1
# [7] = Tested on 6C3HED lymphosarcoma and percent inhibition was determined at 100 mg/kg dosage administered for 8 days intraperitoneally; assay type: functional; conditions: Mus musculus, ip, 192 h, route intraperitoneal; outline: as §1
# [8] = Tested on 6C3HED lymphosarcoma and percent inhibition was determined at 50 mg/kg dosage administered for 8 days intraperitoneally; assay type: functional; conditions: Mus musculus, po, 192 h, in the assay text read “orally” for “intraperitoneally”; outline: as §1
# M-5 (Mus musculus) = assay: Antitumor activity in vivo expressed as percent of inhibition in M-5-ovarian carcinoma cell line
# [9] = Tested on CA-755 mammary adenocarcinoma and percent inhibition was determined at 150 mg/kg dosage administered for 10 days intraperitoneally.; assay type: functional; conditions: Mus musculus, CA-755, po, 240 h; in the assay text read “orally” for “intraperitoneally”; outline: as §1
# L1210 = assay: Antitumor activity in vivo and the activity was determined as percent increase in life span determined against L1210V-lymphocytic leukemia tumor cell lines; assay type: functional, Mus musculus
# Outline: (§2)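 The ascites tumor inoculum of 1 × 10^6 cells was given ip to DBA/2 mice, and treatment started the next day. Compound was suspended in 2.5% Emulphor in 0.9% saline. Groups had 7–10 animals. %ILS = (MDD treated − MDD control)/MDD control × 100. Deaths before the control median day of death were counted as toxic. Values are optimal from at least two experiments.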
# P1534J = assay: Antitumor activity in vivo expressed as percent of inhibition in P1534J-lymphatic leukemia cell line; assay type: functional, Mus musculus
# [10] = Tested on 6 C3 HED lymphosarcoma and number of drug related deaths/total animals in treatment group was determined at 100 mg/kg dosage administered for 8 days intraperitoneally; 0/10; assay type: ADME, organism-based; parameters: dose 100 mg/kg, route intraperitoneal; conditions: mouse, in vivo, ip, 192 h
# [11] = Tested on X-5563 multiple myeloma and percent inhibition was determined at 100 mg/kg dosage administered for 10 days intraperitoneally.; assay type: functional; conditions: Mus musculus, X5563, ip, 240 h, route intraperitoneal; outline: as §1
# Colon 26 = assay: Antitumor activity in vivo expressed as percent of inhibition in C-26-colon carcinoma cell line; assay type: functional, Mus musculus; outline: as §1
# P388 = assay: Antitumor activity in vivo and the activity was determined as percent increase in life span determined against P388-lymphocytic leukemia tumor cell lines; assay type: functional, Mus musculus; outline: as §2
# [12] = Tested on 6C3HED lymphosarcoma and percent inhibition was determined at 200 mg/kg dosage administered for 8 days intraperitoneally; assay type: functional; conditions: Mus musculus, po, 192 h, in the assay text read “orally” for “intraperitoneally”; outline: as §1
# B16 [13] = assay: Antitumor activity in vivo and the activity was determined as percent increase in life span determined against B-16-melanoma (ascites) cell lines; assay type: functional, Mus musculus; outline: as §2
# [14] = tested on: Lewis lung carcinoma cell line; assay: Antitumor activity in vivo expressed as percent of inhibition in Lewis-lung carcinoma cell line; assay type: functional, Mus musculus; outline: as §1
# [15] = Tested on CA-755 mammary adenocarcinoma and percent inhibition was determined at 50 mg/kg dosage administered for 10 days intraperitoneally.; assay type: functional; conditions: Mus musculus, CA-755, ip, 240 h, route intraperitoneal; outline: as §1
# 6C3HED = assay: Antitumor activity in vivo expressed as percent of inhibition in 6C3HED-lymphosarcoma tumor cell line; assay type: functional, Mus musculus; outline: as §1
# C3H = assay: Antitumor activity in vivo expressed as percent of inhibition in C3H-mammary adenocarcinoma cell line; assay type: functional, Mus musculus; outline: as §1
# [16] = Tested on X-5563 multiple myeloma and number of drug related deaths/total animals in treatment group was determined at 150 mg/kg dosage administered for 10 days orally; 3/10; conditions: mouse, in vivo, po, 240 h
# [17] = Tested on 6 C3 HED lymphosarcoma and number of drug related deaths/total animals in treatment group was determined at 200 mg/kg dosage administered for 8 days perorally; 1/10; assay type: ADME, organism-based; parameters: dose 200 mg/kg, route oral; conditions: mouse, in vivo, po, 192 h
# [18] = Tested on 6 C3 HED lymphosarcoma and number of drug related deaths/total animals in treatment group was determined at 50 mg/kg dosage administered for 8 days perorally; 3/10; assay type: ADME, organism-based; parameters: dose 50 mg/kg, route oral; conditions: mouse, in vivo, po, 192 h
# [19] = Tested on X-5563 multiple myeloma and number of drug related deaths/total animals in treatment group was determined at 100 mg/kg dosage administered for 10 days intraperitoneally; 1/7; assay type: ADME, organism-based; parameters: dose 100 mg/kg, route intraperitoneal; conditions: mouse, in vivo, ip, 240 h
# [20] = Antitumor activity in vivo against the 6C3HED lymphosarcoma dosed for 8 days at 200 mg/kg; conditions: Mus musculus, 192 h
# [21] = Tested on CA-755 mammary adenocarcinoma and percent inhibition was determined at 100 mg/kg dosage administered for 10 days intraperitoneally.; assay type: functional; conditions: Mus musculus, CA-755, ip, 240 h, route intraperitoneal; outline: as §1
# [22] = Antitumor activity in vivo against the 6C3HED lymphosarcoma dosed for 10 days at 275 mg/kg; assay type: functional; conditions: Mus musculus, 192 h, in the assay text read “8 days” for “10 days”; outline: as §1
# [23] = Antitumor activity in vivo against the 6C3HED lymphosarcoma dosed for 10 days at 225 mg/kg; assay type: functional; conditions: Mus musculus, 192 h, in the assay text read “8 days” for “10 days”; outline: as §1
# [24] = Antitumor activity in vivo against the 6C3HED lymphosarcoma dosed for 10 days at 270 mg/kg; assay type: functional; conditions: Mus musculus, 192 h, in the assay text read “8 days” for “10 days”; outline: as §1
# [25] = Antitumor activity in vivo against the 6C3HED lymphosarcoma dosed for 10 days at 300 mg/kg (intraperitoneal dosing for 8 days); assay type: functional; conditions: Mus musculus, ip; outline: as §1
# [26] = Antitumor activity in vivo against the 6C3HED lymphosarcoma dosed for 10 days at 1600 mg/kg (intraperitoneal dosing for 8 days); assay type: functional; conditions: Mus musculus, ip
# Outline: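 Solid tumor fragments of about 1–2 mm were implanted sc by trochar into the subaxillary site of syngeneic mice. Treatment began the day after implantation. Compound was suspended in 2.5% Emulphor in 0.9% saline and given ip. Groups had 7–10 randomized animals. Percent inhibition of growth was scored from tumor volume versus controls one day after the final dose.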
# [27] = Antitumor activity in vivo against the 6C3HED lymphosarcoma dosed for 10 days at 600 mg/kg; assay type: functional; conditions: Mus musculus, 192 h, in the assay text read “dosed for 8 days” for “dosed for 10 days”; outline: as §1
compound,measurement,setting,value
Cc1ccc(S(=O)(=O)/N=C(\S)Nc2ccc(Cl)cc2)cc1,IC50,CCRF-CEM,12.9 µg/mL
same,inhibition in vivo at 300 mg/kg,[1],45%
same,inhibition in vivo at 300 mg/kg,[2],35%
Cc1ccc(S(=O)(=O)NC(=O)Nc2ccc(C(F)(F)F)cc2)cc1,inhibition in vivo at 150 mg/kg,[3],77%
same,Inhibition,B16 [4],<60%
same,Toxic/total,[5],1
same,inhibition in vivo at 200 mg/kg,[6],49%
same,Inhibition,CA-755,94%
same,Inhibition,YOSHIDA,94%
same,Inhibition,X5563,79%
same,IC50,CCRF-CEM,5.3 µg/mL
same,inhibition in vivo at 100 mg/kg,[7],81%
same,inhibition in vivo at 50 mg/kg,[8],84%
same,Inhibition,M-5 (Mus musculus),94%
same,inhibition in vivo at 150 mg/kg,[9],94%
same,Increase in life-span,L1210,<50%
same,Inhibition,P1534J,100%
same,Toxic/total,[10],0
same,inhibition in vivo at 100 mg/kg,[11],64%
same,Inhibition,Colon 26,94%
same,Increase in life-span,P388,<50%
same,inhibition in vivo at 200 mg/kg,[12],100%
same,Increase in life-span,B16 [13],<50%
same,Inhibition,[14],79%
same,inhibition in vivo at 50 mg/kg,[15],87%
same,Inhibition,6C3HED,100%
same,Inhibition,C3H,94%
same,Toxic/total,[16],3
same,Toxic/total,[17],1
same,Toxic/total,[18],3
same,Toxic/total,[19],1
same,inhibition in vivo at 200 mg/kg,[20],100%
same,inhibition in vivo at 100 mg/kg,[21],13%
Cc1ccc(S(=O)(=O)NC(=O)Nc2ccccc2)cc1,IC50,CCRF-CEM,> 20 µg/mL
same,inhibition in vivo at 275 mg/kg,[22],44%
O=C(Nc1ccccc1)NS(=O)(=O)c1ccccc1,IC50,CCRF-CEM,> 20 µg/mL
same,inhibition in vivo at 225 mg/kg,[23],35%
O=C(Nc1cccc(C(F)(F)F)c1)NS(=O)(=O)c1ccc([N+](=O)[O-])cc1,inhibition in vivo at 270 mg/kg,[24],20%
same,IC50,CCRF-CEM,> 20 µg/mL
O=C(NC(=O)c1ccccc1)Nc1ccc(Cl)cc1,inhibition in vivo at 300 mg/kg,[25],0%
same,IC50,CCRF-CEM,> 20 µg/mL
same,inhibition in vivo at 300 mg/kg,[2],7%
O=C(NC(=O)c1c(F)cccc1F)Nc1ccc(Cl)cc1 [DIFLUBENZURON],IC50,CCRF-CEM,> 20 µg/mL
same,inhibition in vivo at 1600 mg/kg,[26],33%
same,inhibition in vivo at 300 mg/kg,[2],6%
CCCCNC(=O)NS(=O)(=O)c1ccc(C)cc1 [TOLBUTAMIDE],inhibition in vivo at 600 mg/kg,[27],45%
